The values that follow come from ChEMBL document CHEMBL1133127, “Activation of antibacterial prodrugs by peptide deformylase” (Bioorg Med Chem Lett, 2000).

Data set [1] deals with Escherichia coli. Briefly: The compound was tested for its antibacterial activity against Escherichia coli BL21(DE3) cells in luria broth. Format: functional, organism-based.
Data set [2] has as its system Escherichia coli. Put plainly: The compound was tested for activation by purified Escherichia coli PDF in vitro by measuring deformylation at pH 7.4. Format: functional. An outline of the steps:
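Purified E. coli PDF added to prodrug (~1 mM) in 20 mM sodium phosphate pH 7.4. Aliquots taken over time and quenched with equal volume 100 mM TFA. Analysed by C18 HPLC at 214 nm; kcat/KM derived from deformylation to intermediate.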

A short description of data set [3]: Half-life was determined. To be noted: human. Type of data set: ADME. An outline of the steps: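 Deformylated intermediate cyclizes to diketopiperazine, releasing FdU. Followed by C18 HPLC at 214 nm after PDF treatment in 20 mM sodium phosphate pH 7.4. First-order fit of ln(A0/A) versus time; half-life taken from the fit.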
In data set [4] the test system is Staphylococcus epidermidis. Put plainly: Compound was tested for its antibacterial activity against Staphylococcus epidermidis. Format: functional, organism-based.
In data set [5] the test system is Staphylococcus epidermidis. Put plainly: The compound was tested for its antibacterial activity against Staphylococcus epidermidis. Type of data set: functional, organism-based.
In data set [6] the test system is Escherichia coli. Put plainly: Compound was tested for its antibacterial activity against Escherichia coli BL21(DE3) cells in luria broth. Type of data set: functional, organism-based.

As a reminder, the IC50 is the point on the concentration scale where inhibition reaches its midpoint. A word on the half-life: it is the time in which the quantity being followed falls by half. A high value points to slow decline. With `CSCC[C@H](NC=O)C(=O)N(C)[C@@H](CC(C)C)C(=O)OCC1OC(n2cc(F)c(=O)[nH]c2=O)CC1O` (some centres not stated), the concentration for half-maximal inhibition (IC50) in the data set with Escherichia coli [1] is greater than 100 µM. Besides, the k cat/Km in the data set with Escherichia coli [2] is 1650 M⁻¹ s⁻¹. In data set [3], this molecule yielded a half-life of 2.07 min.
As for `CSCC[C@H](NC=O)C(=O)NC(C)(C)C(=O)OCC1OC(n2cc(F)c(=O)[nH]c2=O)CC1O` (some centres not stated), the IC50 is roughly 50 µM in data set [4], 50 µM in data set [5] and greater than 100 µM in the data set with Escherichia coli [6]. In the data set on Escherichia coli [2], this molecule registered a k cat/Km of 28900 M⁻¹ s⁻¹. In data set [3], this molecule showed a half-life of 51.1 min.
In turn, `CSCC[C@H](NC=O)C(=O)N1CCC[C@@H]1C(=O)OCC1OC(n2cc(F)c(=O)[nH]c2=O)CC1O` (some centres not stated) registered a half-maximal inhibitory concentration (IC50) with Escherichia coli [1] greater than 100 µM. The same molecule had a half-life in data set [3] of 15.2 min.
For `CSCC[C@H](NC=O)C(=O)N1CCC[C@H]1C(=O)OCC1OC(n2cc(F)c(=O)[nH]c2=O)CC1O` (some centres not stated), in the data set on Escherichia coli [1], the IC50 was greater than 100 µM. The molecule further displayed a half-life in data set [3] of 4.68 min.
